Measurements taken from PMC4160279 (Journal of the American Chemical Society, 2014).
Several values for one entry are separate records, joined by “and”; a condition that tells them apart may be missing. Equal entries are not always repeated.

How the values were obtained:
NoV VA387 P dimer [1] = assay: Direct ESI-MS assay, NoV VA387 P dimer; set-up: species or system human NoV VA387 (GII.4); conditions: intrinsic (per binding site) association constant; aqueous ammonium acetate (200 mM), pH 7, 25 °C
In short: (§1)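 Recombinant P dimer, buffer-exchanged into ammonium acetate and quantified by UV, was mixed (e.g., 12 μM) with ganglioside oligosaccharide (e.g., 80 μM) and reference protein (4 μM). Nanoelectrospray in negative ion mode used capillary −0.8 kV, cone 60 V and source 60 °C. Runs covered ≥4 initial ligand concentrations in triplicate. Ka,int came from bound/free abundance ratios, corrected for nonspecific binding, with two equivalent sites.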

NoV VA115 P dimer = assay: Direct ESI-MS assay, NoV VA115 P dimer; set-up: species or system human NoV VA115 (GI.3); conditions: intrinsic (per binding site) association constant; aqueous ammonium acetate (200 mM), pH 7, 25 °C
In short: as §1

NoV VA387 P particle [2] = assay: Proxy protein ESI-MS method, VA387 P particle; assay type: binding, human NoV VA387 (GII.4); conditions: aqueous ammonium acetate (160 mM), pH 7, 25 °C; Gal-3C as proxy protein
In short: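 Gal-3C proxy (3.0 μM), ubiquitin reference (1.0 μM) and GM3 trisaccharide (40 μM) were mixed with VA387 P particle at 0–7.2 μM (0–172.8 μM monomer); the 24-mer came from E. coli. Positive-mode nanoESI. GM3-bound/free proxy ratio was measured after nonspecific-binding correction. Ka,int per site was derived from the ratio change using the known proxy association constant and binding-site concentration.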

NoV VA387 VLP = assay: Proxy protein ESI-MS method, VA387 VLP; assay type: binding, human NoV VA387 (GII.4); conditions: aqueous ammonium acetate (160 mM), pH 7, 25 °C; Gal-3C as proxy protein
In short: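 VLPs were expressed from VA387 VP1 in Sf9 cells by recombinant baculovirus and purified on a sucrose gradient, then tested at 0–570 nM (0–102.6 μM monomer). Each mix held Gal-3C proxy (3.0 μM), ubiquitin reference (1.0 μM) and GM3 trisaccharide (40 μM). Positive-mode nanoESI. Ka,int per site came from the corrected proxy bound/free ratio versus VLP concentration, using the known proxy affinity.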

[3] = target: recombinant fragment of the C-terminus of human galectin-3 (Gal-3C) (Homo sapiens, UniProt P17931); assay: ESI-MS binding of ligand to proxy protein Gal-3C; conditions: association constant of proxy protein for the ligand
NoV VA387 P particle [4] = assay: CaR-ESI-MS screening assay; assay type: binding, human NoV VA387 (GII.4); conditions: P particle (3 μM) and 10 μM of GD1a or GD1b
P dimer VA387 = P dimer VA387 (Human calicivirus NLV/VA98387/1998, UniProt Q913Z3); assay: Direct ESI-MS assay; assay type: binding; conditions: n = 3
In short: (§2)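 Recombinant P dimer (P domain residues 222–539, made in E. coli via a GST fusion system) was titrated with at least four initial oligosaccharide concentrations, in triplicate. Example mix: 12 μM dimer, 80 μM ligand, 4 μM reference protein. Bound/free abundance ratios were taken as solution ratios after nonspecific-binding correction. Ka,int was fitted assuming two independent, equivalent sites.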

P dimer VA115 = target: T1, P dimer VA115 (Human calicivirus NLV/VA98115/1998, UniProt Q91H12); assay: Direct ESI-MS assay; assay type: binding; conditions: n = 3
T1 sequence (Q91H12 227-545): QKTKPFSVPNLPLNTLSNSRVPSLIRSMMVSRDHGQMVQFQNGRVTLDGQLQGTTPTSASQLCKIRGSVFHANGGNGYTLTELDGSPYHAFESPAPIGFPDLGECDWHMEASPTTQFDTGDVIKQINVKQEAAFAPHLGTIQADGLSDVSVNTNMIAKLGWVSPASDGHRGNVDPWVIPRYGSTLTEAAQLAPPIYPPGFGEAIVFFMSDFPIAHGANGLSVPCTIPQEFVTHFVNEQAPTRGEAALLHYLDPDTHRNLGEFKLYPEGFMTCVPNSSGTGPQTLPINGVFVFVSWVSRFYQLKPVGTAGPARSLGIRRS
In short: as §2

NoV VA387 P dimer [5] = conditions: reported values; cited from earlier work

Chain of P dimer VA387 (Q913Z3 222-539): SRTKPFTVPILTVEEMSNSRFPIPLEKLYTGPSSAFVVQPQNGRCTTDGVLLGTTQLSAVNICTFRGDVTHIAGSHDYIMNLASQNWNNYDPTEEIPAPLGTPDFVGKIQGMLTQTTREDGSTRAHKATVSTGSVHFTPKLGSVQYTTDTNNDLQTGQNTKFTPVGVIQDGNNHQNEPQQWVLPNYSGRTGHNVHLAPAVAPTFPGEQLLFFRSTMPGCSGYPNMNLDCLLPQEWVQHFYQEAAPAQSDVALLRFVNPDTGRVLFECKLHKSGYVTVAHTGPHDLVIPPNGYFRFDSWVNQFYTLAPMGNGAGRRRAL
Chain of recombinant fragment of the C-terminus of human galectin-3 (Gal-3C) (P17931 118-248 limits assumed): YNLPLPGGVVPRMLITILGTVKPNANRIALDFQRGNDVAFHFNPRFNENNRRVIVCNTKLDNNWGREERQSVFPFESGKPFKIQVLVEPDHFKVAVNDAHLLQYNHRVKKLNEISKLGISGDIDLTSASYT

CC(=O)N[C@H]1[C@H]([C@H](O)[C@H](O)CO)O[C@@](O[C@H]2[C@@H](O)[C@@H](CO)O[C@@H](O[C@H]3[C@H](O)[C@@H](O)C(O)O[C@@H]3CO)[C@@H]2O)(C(=O)O)C[C@@H]1O (stereo partly drawn) [GM3]
Ka,int P dimer VA387 (NoV VA387 P dimer [1]): 1500 M^–1 and 1500 ± 150 M^–1
Ka,int P dimer VA115 (NoV VA115 P dimer): 1300 ± 130 M^–1
affinity (Ka,int) for VA387 P particle (NoV VA387 P particle [2]): 2600 ± 200 M^–1
affinity (Ka,int) for VA387 VLP (NoV VA387 VLP): 5500 ± 600 M^–1
affinity for Gal-3C [3]: (1.20 ± 0.02) × 10^4 M^–1

CC(=O)N[C@H]1[C@H](O[C@@H]2[C@H](O[C@]3(C(=O)O)C[C@H](O)[C@@H](NC(C)=O)[C@H]([C@H](O)[C@H](O)CO)O3)[C@@H](O)[C@H](O[C@H]3[C@H](O)[C@@H](O)C(O)O[C@@H]3CO)O[C@@H]2CO)O[C@H](CO)[C@H](O)[C@@H]1O[C@@H]1O[C@H](CO)[C@H](O)[C@H](O[C@]2(C(=O)O)C[C@H](O)[C@@H](NC(C)=O)[C@H]([C@H](O)[C@H](O)CO)O2)[C@H]1O (stereo partly drawn) [GD1a]
Ka,int P dimer VA387 (NoV VA387 P dimer [1]): <100 M^–1
Ka,int P dimer VA115 (NoV VA115 P dimer): 320 ± 90 M^–1
binding to P particle, ligand tested alone (NoV VA387 P particle [4]): binds

CC(=O)N[C@H]1[C@H](O[C@@H]2[C@H](O[C@]3(C(=O)O)C[C@H](O)[C@@H](NC(C)=O)[C@H]([C@H](O)[C@@H](CO)O[C@]4(C(=O)O)C[C@H](O)[C@@H](NC(C)=O)[C@H]([C@H](O)[C@H](O)CO)O4)O3)[C@@H](O)[C@H](O[C@H]3[C@H](O)[C@@H](O)C(O)O[C@@H]3CO)O[C@@H]2CO)O[C@H](CO)[C@H](O)[C@@H]1O (stereo partly drawn) [GD2, GD2 ganglioside oligosaccharide (GalNAcb1-4(Neu5Aca2-8Neu5Aca2-3)Galb1-4Glc)]
Kd (P dimer VA387): 6670 µM
Kd (P dimer VA115): 1430 µM

CC(=O)NC1C(O)CC(OC2C(O)C(OC3C(CO)OC(O)C(O)C3O)OC(CO)C2OC2OC(CO)C(O)C(OC3OC(CO)C(O)C(O)C3OC3OC(C)C(O)C(O)C3O)C2NC(C)=O)(C(=O)O)OC1C(O)C(O)CO (stereo not drawn) [fucosyl-GM1, fucosyl-GM1 ganglioside oligosaccharide (Fuc-GM1; Fuca1-2Galb1-3GalNAcb1-4(Neu5Aca2-3)Galb1-4Glc)]
Kd (P dimer VA387): 2170 µM
Kd (P dimer VA115): 1670 µM

CC(=O)N[C@H]1[C@H]([C@H](O)[C@H](O)CO)O[C@@](O[C@H]2[C@@H](O)[C@@H](CO)O[C@@H](O[C@H]3[C@H](O)[C@@H](O)C(O)O[C@@H]3CO)[C@@H]2O)(C(=O)O)C[C@@H]1O (stereo partly drawn) [GM3, GM3 ganglioside oligosaccharide (GM3 trisaccharide, Neu5Aca2-3Galb1-4Glc)]
Kd (P dimer VA387): 667 µM
Kd (P dimer VA115): 769 µM

CC(=O)N[C@H]1[C@H](O[C@@H]2[C@H](O[C@]3(C(=O)O)C[C@H](O)[C@@H](NC(C)=O)[C@H]([C@H](O)[C@@H](CO)O[C@]4(C(=O)O)C[C@H](O)[C@@H](NC(C)=O)[C@H]([C@H](O)[C@@H](CO)O[C@]5(C(=O)O)C[C@H](O)[C@@H](NC(C)=O)[C@H]([C@H](O)[C@H](O)CO)O5)O4)O3)[C@@H](O)[C@H](O[C@H]3[C@H](O)[C@@H](O)C(O)O[C@@H]3CO)O[C@@H]2CO)O[C@H](CO)[C@H](O)[C@@H]1O[C@@H]1O[C@H](CO)[C@H](O)[C@H](O)[C@H]1O (stereo partly drawn) [GT1c, GT1c ganglioside oligosaccharide (Galb1-3GalNAcb1-4(Neu5Aca2-8Neu5Aca2-8Neu5Aca2-3)Galb1-4Glc)]
Ka,int (P dimer VA387): <100 M⁻¹
Ka,int (P dimer VA115): 260 ± 110 M⁻¹

CC(=O)N[C@H]1[C@H](O[C@@H]2[C@H](O[C@]3(C(=O)O)C[C@H](O)[C@@H](NC(C)=O)[C@H]([C@H](O)[C@H](O)CO)O3)[C@@H](O)[C@H](O[C@H]3[C@H](O)[C@@H](O)C(O)O[C@@H]3CO)O[C@@H]2CO)O[C@H](CO)[C@H](O)[C@@H]1O[C@@H]1O[C@H](CO)[C@H](O)[C@H](O[C@]2(C(=O)O)C[C@H](O)[C@@H](NC(C)=O)[C@H]([C@H](O)[C@H](O)CO)O2)[C@H]1O (stereo partly drawn) [GD1a, GD1a ganglioside oligosaccharide (Neu5Aca2-3Galb1-3GalNAcb1-4(Neu5Aca2-3)Galb1-4Glc)]
Kd (P dimer VA387): > 10000 µM
Kd (P dimer VA115): 3120 µM

CC(=O)N[C@H]1[C@H](O[C@@H]2[C@H](O[C@]3(C(=O)O)C[C@H](O)[C@@H](NC(C)=O)[C@H]([C@H](O)[C@H](O)CO)O3)[C@@H](O)[C@H](O[C@H]3[C@H](O)[C@@H](O)C(O)O[C@@H]3CO)O[C@@H]2CO)O[C@H](CO)[C@H](O)[C@@H]1O (stereo partly drawn) [GM2, GM2 ganglioside oligosaccharide (GalNAcb1-4(Neu5Aca2-3)Galb1-4Glc)]
Kd (P dimer VA387): 2780 µM
Kd (P dimer VA115): 1430 µM

CC(=O)N[C@H]1C(O)O[C@H](CO)[C@H](O)[C@@H]1O[C@@H]1O[C@H](CO)[C@H](O)[C@H](O[C@H]2O[C@H](CO)[C@H](O)[C@H](O)[C@H]2O)[C@H]1O[C@@H]1O[C@@H](C)[C@@H](O)[C@@H](O)[C@@H]1O (stereo partly drawn) [B3, B type 3 tetrasaccharide]
intrinsic affinity (Ka,int) of HBGA ligands (NoV VA387 P dimer [5]): 1500 ± 150 M^–1
